This is an account of results in ChEMBL document CHEMBL4364323, “Synthesis and biological evaluation of moxifloxacin-acetyl-1,2,3-1H-triazole-methylene-isatin hybrids as potential anti-tubercular agents against both drug-susceptible and drug-resistant Mycobacterium tuberculosis strains” (Eur J Med Chem, 2019).

Holding throughout (format): functional
Details in all cases: 168 h

For experiment [1], the system named is Mycobacterium tuberculosis. The experiment can be described thus: Antimycobacterial activity against multidrug (isoniazid and rifampicin) resistant Mycobacterium tuberculosis 1 incubated for 7 days by rapid direct susceptibility test. The gist of the method:
(§1)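 Two-fold compound dilutions were mixed with MTB suspension containing 4×10 -3 mg cells per well and incubated at 37 °C in a wet box. MIC was read from the quantity and state of cells in each well under a continuous visual high-magnification system and was re-determined 7 days later.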

Experiment [2] has as its system Mycobacterium tuberculosis. The experiment is described as follows: Antimycobacterial activity against rifampicin-resistant Mycobacterium tuberculosis incubated for 7 days by rapid direct susceptibility test. The procedure, abridged: as §1
Experiment [3] deals with Mycobacterium tuberculosis. The experiment is described as follows: Antimycobacterial activity against multidrug (isoniazid and rifampicin) resistant Mycobacterium tuberculosis 2 incubated for 7 days by rapid direct susceptibility test. The procedure, abridged:
as §1

Values after ≈ are worked out from the molar mass of the structure shown.

On to `CO/N=C1/C(=O)N(Cc2cn(CC(=O)N3CCC[C@@H]4CN(c5c(F)cc6c(=O)c(C(=O)O)cn(C7CC7)c6c5OC)C[C@@H]43)nn2)c2ccccc21`, for which the MIC in experiment [1] worked out at 0.5 µg/mL (≈ 0.716 µM); in experiment [2], 1 µg/mL (≈ 1.43 µM); in experiment [3] it was 1 µg/mL (≈ 1.43 µM).
As for `COc1c(N2C[C@H]3CCCN(C(=O)Cn4cc(CN5C(=O)/C(=N/NC(N)=S)c6ccccc65)nn4)[C@H]3C2)c(F)cc2c(=O)c(C(=O)O)cn(C3CC3)c12`, the minimum inhibitory concentration (MIC) in experiment [1] turned out to be 0.25 µg/mL (≈ 0.337 µM); in experiment [2], 0.25 µg/mL (≈ 0.337 µM); in experiment [3] it was 0.5 µg/mL (≈ 0.673 µM).
For `COc1c(N2C[C@H]3CCCN(C(=O)Cn4cc(CN5C(=O)/C(=N/NC(N)=S)c6cc(F)ccc65)nn4)[C@H]3C2)c(F)cc2c(=O)c(C(=O)O)cn(C3CC3)c12`, the minimum inhibitory concentration (MIC) in experiment [1] amounted to 1 µg/mL (≈ 1.31 µM); in experiment [2] it was 1 µg/mL (≈ 1.31 µM); in experiment [3], 2 µg/mL (≈ 2.63 µM).
Regarding `COc1c(N2C[C@H]3CCCN(C(=O)Cn4cc(CN5C(=O)C(=O)c6ccccc65)nn4)[C@H]3C2)c(F)cc2c(=O)c(C(=O)O)cn(C3CC3)c12`, the results for the MIC in experiment [1], in experiment [2] and in experiment [3] were 0.5 µg/mL (≈ 0.747 µM), 0.5 µg/mL (≈ 0.747 µM) and 0.25 µg/mL (≈ 0.373 µM), respectively.
With `COc1c(N2CCNC(C)C2)c(F)cc2c(=O)c(C(=O)O)cn(C3CC3)c12` (centres undefined) [GATIFLOXACIN], the results for the minimum inhibitory concentration (MIC) in experiment [1], in experiment [2] and in experiment [3] were 0.25 µg/mL (≈ 0.666 µM), 1 µg/mL (≈ 2.66 µM) and 0.5 µg/mL (≈ 1.33 µM), respectively.
Turning to `NNC(=O)c1ccncc1` [ISONIAZID], the minimum inhibitory concentration (MIC) was 64 µg/mL (≈ 467 µM) in experiment [1], 0.5 µg/mL (≈ 3.65 µM) in experiment [2] and greater than 128 µg/mL in experiment [3].
As for `COc1c(N2C[C@@H]3CCCN[C@@H]3C2)c(F)cc2c(=O)c(C(=O)O)cn(C3CC3)c12` [MOXIFLOXACIN], the MIC in experiment [1] worked out at 0.25 µg/mL (≈ 0.623 µM); in experiment [2] it was 0.5 µg/mL (≈ 1.25 µM); in experiment [3], 0.25 µg/mL (≈ 0.623 µM).
For `CO[C@H]1/C=C/O[C@@]2(C)Oc3c(C)c(O)c4c(O)c(c(/C=N/N5CCN(C)CC5)c(O)c4c3C2=O)NC(=O)/C(C)=C\C=C\[C@H](C)[C@H](O)[C@@H](C)[C@@H](O)[C@@H](C)[C@H](OC(C)=O)[C@@H]1C` [RIFAMPIN], the MIC in experiment [1], in experiment [2] and in experiment [3] was greater than 128 µg/mL each time.
